# Measured values collected from several papers.
# Protocols differ between the studies behind these lines.
# CDK17: Cyclin-dependent kinase 17 (CDK17, Homo sapiens, UniProt Q00537)
# CDK17 with cyclin Y: Cyclin-dependent kinase 17, with cyclin Y (CDK17, Homo sapiens, UniProt Q00537)
SMILES,target,effect on,mode,method,tested at,measurement,value
Cc1ccc(NC(=O)c2ccnc(C(F)(F)F)c2)cc1-c1cc(OCCO)nc(N2CCOCC2)c1,CDK17,binding,,competition with immobilised ligand,1 µM,remaining binding,98%
Cc1cc(O)c(-c2ccc([C@@H](C)CN(C)C)cc2)c2c1[nH]c(=O)c1sccc12,CDK17,enzyme activity,inhibitor,,0.1 µM,inhibition,2.42%
CCCCC(=O)Nc1ccc(-c2ccc3ncn(CCC)c(=O)c3c2)cn1,CDK17,binding,,competition with immobilised ligand,0.5 µM,remaining binding,100%
C[C@H]1CC[C@H](n2c3cnccc3c3cnc(Nc4ccc5c(n4)CCN(C(=O)CO)C5)nc32)CC1,CDK17,binding,,competition with immobilised ligand,1 µM,remaining binding,24%
CO[C@@H]1[C@H](N(C)C(=O)c2ccccc2)C[C@H]2O[C@]1(C)n1c3ccccc3c3c4c(c5c6ccccc6n2c5c31)C(=O)NC4,CDK17,enzyme activity,inhibitor,,1 µM,inhibition,0%
CC(C)S(=O)(=O)c1ccc2nccc(Nc3ccc4sc(C5CCCC5)nc4c3)c2c1,CDK17 with cyclin Y,enzyme activity,inhibitor,,1 µM,activity vs control,111%
COc1ccc2oc(-c3ccc4nc(N)oc4c3)c/c(=N\c3ccccc3NC(=O)CCN)c2c1,CDK17 with cyclin Y,binding,,,1 µM,remaining binding,100%
CC#CC(=O)N1CCC[C@H]1c1nc(-c2ccc(C(=O)Nc3ccccn3)cc2)c2c(N)nccn12,CDK17,enzyme activity,inhibitor,,1 µM,inhibition,0%
